Data taken from the M2OR odorant receptor database.

How the values were obtained:
Conditions in all cases: stereoisomer not certain
UniProt Q8VGZ2 = biological target: T1, UniProt Q8VGZ2
T1 sequence (whole entry): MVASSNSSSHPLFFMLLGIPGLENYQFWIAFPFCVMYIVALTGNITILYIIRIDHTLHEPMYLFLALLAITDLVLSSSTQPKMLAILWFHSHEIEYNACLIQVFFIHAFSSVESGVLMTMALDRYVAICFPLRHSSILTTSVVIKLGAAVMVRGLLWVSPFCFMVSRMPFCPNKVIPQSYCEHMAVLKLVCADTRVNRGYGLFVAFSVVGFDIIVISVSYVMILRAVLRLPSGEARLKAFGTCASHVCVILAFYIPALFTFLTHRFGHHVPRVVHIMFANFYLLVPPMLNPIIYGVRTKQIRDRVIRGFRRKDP
Outline: (§1)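 Each receptor–molecule pair is labelled responsive or non-responsive (inactive) according to whether the original authors judged the measured signal statistically different from baseline. The data were taken from the main text and supplementary material of published papers and checked for typos and inconsistencies. Assay methods differed by source, with transient luciferase assays in mammalian cell lines being common.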

UniProt Q8VGZ7 = biological target: T2, UniProt Q8VGZ7
T2 sequence (whole entry): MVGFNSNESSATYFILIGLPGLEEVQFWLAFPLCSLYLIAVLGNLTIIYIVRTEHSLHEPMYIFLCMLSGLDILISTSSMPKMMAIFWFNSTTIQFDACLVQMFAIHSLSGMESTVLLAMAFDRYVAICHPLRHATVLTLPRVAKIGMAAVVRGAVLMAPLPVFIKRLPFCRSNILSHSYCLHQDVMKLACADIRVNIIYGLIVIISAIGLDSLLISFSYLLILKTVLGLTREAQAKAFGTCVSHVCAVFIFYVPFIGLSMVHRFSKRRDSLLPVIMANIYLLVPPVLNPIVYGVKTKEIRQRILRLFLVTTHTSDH
Outline: as §1

UniProt Q8VH16 = biological target: T3, UniProt Q8VH16
T3 sequence (whole entry): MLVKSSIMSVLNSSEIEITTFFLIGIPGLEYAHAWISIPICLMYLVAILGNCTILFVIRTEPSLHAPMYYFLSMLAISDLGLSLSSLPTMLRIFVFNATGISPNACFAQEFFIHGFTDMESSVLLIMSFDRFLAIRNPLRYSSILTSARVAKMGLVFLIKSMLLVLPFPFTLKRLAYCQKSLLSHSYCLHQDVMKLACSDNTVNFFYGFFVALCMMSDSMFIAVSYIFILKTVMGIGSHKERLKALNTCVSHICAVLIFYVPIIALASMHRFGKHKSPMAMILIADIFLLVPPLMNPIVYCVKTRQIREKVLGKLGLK
Outline: as §1

UniProt Q8VH20 = biological target: T4, UniProt Q8VH20
T4 sequence (whole entry): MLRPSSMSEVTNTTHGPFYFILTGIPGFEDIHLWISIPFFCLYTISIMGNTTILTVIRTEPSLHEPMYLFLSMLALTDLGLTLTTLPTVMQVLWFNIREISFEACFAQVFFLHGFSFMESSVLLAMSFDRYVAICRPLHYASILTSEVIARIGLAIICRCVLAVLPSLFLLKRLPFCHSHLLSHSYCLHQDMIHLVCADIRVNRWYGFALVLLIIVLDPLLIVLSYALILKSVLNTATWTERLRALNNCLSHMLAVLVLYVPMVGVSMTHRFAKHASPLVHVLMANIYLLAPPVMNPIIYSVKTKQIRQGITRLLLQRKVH
Outline: as §1

UniProt Q8VH21 = biological target: T5, UniProt Q8VH21
T5 sequence (whole entry): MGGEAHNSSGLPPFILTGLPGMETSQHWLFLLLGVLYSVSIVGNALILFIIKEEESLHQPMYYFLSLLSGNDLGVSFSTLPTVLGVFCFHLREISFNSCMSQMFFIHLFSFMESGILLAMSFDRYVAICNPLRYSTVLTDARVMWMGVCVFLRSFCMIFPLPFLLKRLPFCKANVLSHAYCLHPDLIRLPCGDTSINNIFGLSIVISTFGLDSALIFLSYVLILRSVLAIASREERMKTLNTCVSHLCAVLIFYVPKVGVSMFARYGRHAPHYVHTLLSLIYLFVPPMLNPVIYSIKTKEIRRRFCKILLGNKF
Outline: as §1

UniProt Q924H8 = biological target: T6, UniProt Q924H8
T6 sequence (whole entry): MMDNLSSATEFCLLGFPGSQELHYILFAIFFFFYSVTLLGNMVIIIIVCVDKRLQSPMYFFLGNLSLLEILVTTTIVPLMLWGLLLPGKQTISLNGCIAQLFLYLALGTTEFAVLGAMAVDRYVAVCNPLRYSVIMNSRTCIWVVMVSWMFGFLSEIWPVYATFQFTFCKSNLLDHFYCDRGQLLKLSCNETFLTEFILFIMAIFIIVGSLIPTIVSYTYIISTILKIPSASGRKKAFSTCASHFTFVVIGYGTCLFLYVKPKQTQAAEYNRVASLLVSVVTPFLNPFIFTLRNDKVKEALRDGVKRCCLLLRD
Outline: as §1

UniProt Q8VGX8 = biological target: T7, UniProt Q8VGX8
T7 sequence (whole entry): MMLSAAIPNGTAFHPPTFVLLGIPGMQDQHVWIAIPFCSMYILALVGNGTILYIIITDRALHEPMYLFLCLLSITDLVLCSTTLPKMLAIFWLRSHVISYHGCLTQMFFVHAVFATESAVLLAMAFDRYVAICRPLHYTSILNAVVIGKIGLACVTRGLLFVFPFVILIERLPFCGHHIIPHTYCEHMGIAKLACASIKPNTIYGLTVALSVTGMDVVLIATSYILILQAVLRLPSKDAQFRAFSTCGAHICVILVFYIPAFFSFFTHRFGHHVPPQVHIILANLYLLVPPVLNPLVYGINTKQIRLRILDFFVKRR
Outline: as §1

UniProt Q8VGY6 = biological target: T8, UniProt Q8VGY6
T8 sequence (whole entry): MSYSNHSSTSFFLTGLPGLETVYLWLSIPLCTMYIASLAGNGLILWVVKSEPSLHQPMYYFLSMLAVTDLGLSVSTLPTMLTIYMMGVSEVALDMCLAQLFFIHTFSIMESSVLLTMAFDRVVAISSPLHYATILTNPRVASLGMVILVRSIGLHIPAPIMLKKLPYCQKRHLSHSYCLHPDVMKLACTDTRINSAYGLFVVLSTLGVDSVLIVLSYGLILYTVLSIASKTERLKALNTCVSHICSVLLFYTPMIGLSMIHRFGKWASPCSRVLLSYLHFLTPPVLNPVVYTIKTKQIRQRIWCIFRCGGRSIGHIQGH
Outline: as §1

UniProt Q8VH10 = biological target: T9, UniProt Q8VH10
T9 sequence (whole entry): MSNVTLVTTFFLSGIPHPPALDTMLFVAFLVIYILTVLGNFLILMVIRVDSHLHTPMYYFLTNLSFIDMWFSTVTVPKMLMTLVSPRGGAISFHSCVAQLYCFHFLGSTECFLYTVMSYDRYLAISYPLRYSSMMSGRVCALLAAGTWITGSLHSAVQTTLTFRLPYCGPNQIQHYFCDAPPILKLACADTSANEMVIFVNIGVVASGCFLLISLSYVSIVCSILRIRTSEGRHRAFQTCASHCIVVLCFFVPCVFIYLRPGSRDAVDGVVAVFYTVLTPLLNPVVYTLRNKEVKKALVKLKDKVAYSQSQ
Outline: as §1

UniProt Q8VH18 = biological target: T10, UniProt Q8VH18
T10 sequence (whole entry): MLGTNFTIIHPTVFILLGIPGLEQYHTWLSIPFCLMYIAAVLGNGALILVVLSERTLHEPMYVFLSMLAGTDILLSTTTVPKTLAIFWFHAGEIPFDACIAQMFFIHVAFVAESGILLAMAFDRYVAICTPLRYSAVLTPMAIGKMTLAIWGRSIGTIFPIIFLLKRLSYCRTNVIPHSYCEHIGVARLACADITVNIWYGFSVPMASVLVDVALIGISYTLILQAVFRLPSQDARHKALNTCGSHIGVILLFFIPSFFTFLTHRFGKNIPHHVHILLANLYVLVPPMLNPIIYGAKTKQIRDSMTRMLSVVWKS
Outline: as §1

UniProt Q924X8 = biological target: T11, UniProt Q924X8
T11 sequence (whole entry): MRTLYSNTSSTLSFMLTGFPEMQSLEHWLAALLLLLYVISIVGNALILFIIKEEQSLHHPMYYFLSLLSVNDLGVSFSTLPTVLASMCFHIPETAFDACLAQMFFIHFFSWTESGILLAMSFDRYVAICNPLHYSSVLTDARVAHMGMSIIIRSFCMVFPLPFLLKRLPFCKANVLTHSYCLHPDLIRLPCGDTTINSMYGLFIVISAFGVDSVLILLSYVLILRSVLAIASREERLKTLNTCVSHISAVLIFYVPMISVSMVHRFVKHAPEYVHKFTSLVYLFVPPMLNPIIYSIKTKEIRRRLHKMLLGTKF
Outline: as §1

UniProt Q99NH4 = biological target: T12, UniProt Q99NH4
T12 sequence (whole entry): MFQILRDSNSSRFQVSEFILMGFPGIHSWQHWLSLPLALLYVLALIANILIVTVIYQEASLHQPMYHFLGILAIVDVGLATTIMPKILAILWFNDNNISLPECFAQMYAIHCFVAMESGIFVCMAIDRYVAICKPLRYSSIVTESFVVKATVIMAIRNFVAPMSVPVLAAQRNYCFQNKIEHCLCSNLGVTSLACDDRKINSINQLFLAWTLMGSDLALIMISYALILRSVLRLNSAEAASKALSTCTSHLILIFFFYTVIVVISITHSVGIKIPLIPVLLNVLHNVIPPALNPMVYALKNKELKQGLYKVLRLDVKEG
Outline: as §1

UniProt Q9EPN9 = biological target: T13, UniProt Q9EPN9
T13 sequence (whole entry): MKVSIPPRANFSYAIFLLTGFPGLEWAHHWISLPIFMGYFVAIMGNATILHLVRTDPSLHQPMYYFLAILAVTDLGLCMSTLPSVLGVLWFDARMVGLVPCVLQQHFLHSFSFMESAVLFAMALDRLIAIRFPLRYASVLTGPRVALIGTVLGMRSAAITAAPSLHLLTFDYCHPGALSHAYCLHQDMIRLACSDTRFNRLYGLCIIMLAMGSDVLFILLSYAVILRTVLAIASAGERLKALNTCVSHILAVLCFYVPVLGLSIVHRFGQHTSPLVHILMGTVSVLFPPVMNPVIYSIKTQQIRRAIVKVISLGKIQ
Outline: as §1

UniProt Q9R0K2 = biological target: UniProt Q9R0K2
Chain of UniProt Q9R0K2 (Q9R0K2 as listed by the source): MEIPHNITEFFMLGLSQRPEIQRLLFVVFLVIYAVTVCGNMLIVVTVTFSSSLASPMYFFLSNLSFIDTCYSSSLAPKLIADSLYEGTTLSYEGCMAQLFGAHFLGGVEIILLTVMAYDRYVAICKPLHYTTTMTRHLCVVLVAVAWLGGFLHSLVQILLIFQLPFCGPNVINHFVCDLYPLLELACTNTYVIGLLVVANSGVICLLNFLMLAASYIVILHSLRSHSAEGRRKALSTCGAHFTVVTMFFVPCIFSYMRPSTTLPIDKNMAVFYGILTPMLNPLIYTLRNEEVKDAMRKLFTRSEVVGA
Outline: as §1

UniProt Q9WU86 = biological target: T14, UniProt Q9WU86
T14 sequence (whole entry): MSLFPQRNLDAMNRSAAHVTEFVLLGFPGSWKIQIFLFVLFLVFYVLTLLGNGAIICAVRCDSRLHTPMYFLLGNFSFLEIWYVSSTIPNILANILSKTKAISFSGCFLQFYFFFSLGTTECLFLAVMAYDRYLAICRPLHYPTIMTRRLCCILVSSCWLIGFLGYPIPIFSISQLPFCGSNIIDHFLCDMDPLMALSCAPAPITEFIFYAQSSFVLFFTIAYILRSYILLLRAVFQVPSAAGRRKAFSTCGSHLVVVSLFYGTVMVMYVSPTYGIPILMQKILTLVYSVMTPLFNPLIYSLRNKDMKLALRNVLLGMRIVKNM
Outline: as §1

UniProt Q9WU94 = biological target: T15, UniProt Q9WU94
T15 sequence (whole entry): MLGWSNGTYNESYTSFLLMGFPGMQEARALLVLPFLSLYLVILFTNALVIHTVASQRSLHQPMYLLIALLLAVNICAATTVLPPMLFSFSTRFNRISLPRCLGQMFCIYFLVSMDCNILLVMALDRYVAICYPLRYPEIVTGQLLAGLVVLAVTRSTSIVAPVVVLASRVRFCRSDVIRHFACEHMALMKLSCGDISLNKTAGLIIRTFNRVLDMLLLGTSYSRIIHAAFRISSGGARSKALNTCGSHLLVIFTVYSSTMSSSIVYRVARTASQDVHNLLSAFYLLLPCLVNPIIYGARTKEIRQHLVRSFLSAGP
Outline: as §1

UniProt Q9WVD7 = biological target: T16, UniProt Q9WVD7
T16 sequence (whole entry): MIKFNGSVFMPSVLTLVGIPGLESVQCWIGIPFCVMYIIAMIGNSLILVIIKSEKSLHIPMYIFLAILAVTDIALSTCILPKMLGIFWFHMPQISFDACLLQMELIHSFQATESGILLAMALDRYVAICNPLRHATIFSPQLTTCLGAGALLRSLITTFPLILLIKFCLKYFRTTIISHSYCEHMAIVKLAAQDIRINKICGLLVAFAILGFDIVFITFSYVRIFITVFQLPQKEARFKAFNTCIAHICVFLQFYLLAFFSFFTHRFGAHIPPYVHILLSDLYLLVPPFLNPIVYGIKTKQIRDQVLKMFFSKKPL
Outline: as §1
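Further: active if original authors judged signal statistically different from baseline.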

Structure (SMILES)	odorant receptor agonist call (UniProt Q8VGZ2)	odorant receptor agonist call (UniProt Q8VGZ7)	odorant receptor agonist call (UniProt Q8VH16)	odorant receptor agonist call (UniProt Q8VH20)	odorant receptor agonist call (UniProt Q8VH21)	odorant receptor agonist call (UniProt Q924H8)	odorant receptor agonist call (UniProt Q8VGX8)	odorant receptor agonist call (UniProt Q8VGY6)	odorant receptor agonist call (UniProt Q8VH10)	odorant receptor agonist call (UniProt Q8VH18)	odorant receptor agonist call (UniProt Q924X8)	odorant receptor agonist call (UniProt Q99NH4)	odorant receptor agonist call (UniProt Q9EPN9)	odorant receptor agonist call (UniProt Q9R0K2)	odorant receptor agonist call (UniProt Q9WU86)	odorant receptor agonist call (UniProt Q9WU94)	odorant receptor agonist call (UniProt Q9WVD7)
CC(C)=CCCC(C)=CCOC(=O)C(C)C	inactive	inactive	inactive	inactive	inactive	inactive											
CCCCCCCC(=O)[O-].[H+]	active	inactive		active			active	inactive	inactive	active	inactive	active	inactive	inactive	inactive	inactive	active
O=c1ccc2ccccc2o1	inactive	inactive		inactive			inactive	inactive	inactive				inactive	inactive	active		
CCCCCCCCCCCO	inactive	inactive	inactive	inactive	inactive	inactive											
